NS3 helicase inh – HCV NS3 helicase inhibition | 0.56% of 290,000 active | inhibition, % at 10.9 µM | NS3 helicase DNA unwinding, Cy5 molecular beacon fluorescence;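 active = inhibition above the mean of all tested compounds plus 3 SD, set per campaign, cut at about 35% in these data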;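 note: 0% = DMSO wells and 100% = thioflavine S control wells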
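System: Hepatitis C virus NS3 helicase domain fragment enzyme | Reagent: Annealed dual-labelled DNA beacon duplex, ATP-started | Compound dosing: 10.9 µM single point, 0.8% DMSO | Incubation: 1 h reaction at 25 °C, ATP-initiated | Technique: Cy5 fluorescence | Evaluation: Percent inhibition from t60/t0 fluorescence ratio | Benchmarks: Low DMSO, high thioflavine S at 110 µM | Replication: Singlicate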
PP1 counter – blocks human PP1-alpha phosphatase, a PP5 counter-screen. AID 2235. purified PP1alpha, OMFP fluorescence. 0.9% of 320,000 active. inhibition, % at 6.7 µM. P62136;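 active = inhibition above the mean inhibition of all tested compounds plus 3 SD, computed separately for each screening campaign, cut at about 15% in these data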
Target sequence (P62136 whole entry, looked up): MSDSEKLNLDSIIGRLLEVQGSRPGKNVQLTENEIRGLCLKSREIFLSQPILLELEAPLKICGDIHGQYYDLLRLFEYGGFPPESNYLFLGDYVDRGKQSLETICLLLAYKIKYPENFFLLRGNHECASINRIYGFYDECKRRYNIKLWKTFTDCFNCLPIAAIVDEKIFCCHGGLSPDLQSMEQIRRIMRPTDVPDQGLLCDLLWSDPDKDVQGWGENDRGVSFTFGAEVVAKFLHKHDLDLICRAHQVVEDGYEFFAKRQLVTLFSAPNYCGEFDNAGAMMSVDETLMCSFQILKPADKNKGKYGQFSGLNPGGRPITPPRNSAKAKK
ZTA DNA inh – ZTA (EBV) inhibition in EBNA-1 counter-screen; P03206; ZTA-DNA binding, fluorescence polarization; inhibition, % at 11 µM; 0.15% of 320,000 active; in the data active = inhibition above about 33%
Target sequence (P03206 whole entry, looked up): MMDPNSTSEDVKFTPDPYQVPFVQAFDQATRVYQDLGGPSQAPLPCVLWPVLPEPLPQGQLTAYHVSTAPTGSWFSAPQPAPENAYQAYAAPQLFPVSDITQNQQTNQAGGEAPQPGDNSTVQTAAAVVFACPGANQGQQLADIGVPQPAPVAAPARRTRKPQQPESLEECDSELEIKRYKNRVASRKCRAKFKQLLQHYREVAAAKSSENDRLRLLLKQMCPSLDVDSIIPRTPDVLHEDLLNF
core dimer inh – HCV core protein dimerization inhibition; inhibition, % at 5 µM; 0.33% of 300,000 active; TR-FRET GST/Flag-core106 dimerization, 1536-well; AID 1899;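 active = inhibition above the mean of all tested compounds plus 3 SD, set per screening campaign, cut at about 45% in these data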
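Assay system – GST-tagged and Flag-tagged HCV core protein residues 1-106 · Quantity – core106 proteins, GST 13.5 nM and Flag 17 nM · Benchmarks – unlabelled core106 and no-GST-core106 wells · Read-out basis – percent inhibition of core106 dimerization signal · Detection – time-resolved FRET, ex 340 nm, em 617 and 671 nm · Schedule – 4 h at 22.5 °C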
EBNA-1 inh – blocks EBNA-1 binding to DNA. EBNA-1 DNA binding, fluorescence polarization. inhibition, % at 14.8 µM. 0.34% of 300,000 active. AID 1950; in the data active = inhibition above about 28%
NS3 helicase cf – confirmation of Hepatitis C virus NS3 helicase inhibitors. shares compounds with NS3 helicase inh. NS3 helicase DNA unwinding, Cy5 molecular beacon fluorescence. inhibition, % at 10.9 µM. 31% of 1,600 active;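 active = inhibition above the mean of all tested compounds plus 3 SD, cutoff set per campaign, cut at about 36% in these data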
FID counter trip – intercalator displacement, NS3 helicase counter-screen. shares compounds with NS3 helicase inh. inhibition, % at 7.9 µM. 4% of 1,600 active. DNA fluorescent intercalator displacement, fluorescence; in the data active = inhibition above about 37%;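 note: 0% = vehicle and 100% = reference compound; higher means more displacement of ethidium bromide from the DNA hairpin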
FID counter DR – DNA intercalator displacement in dose response; shares compounds with NS3 helicase inh; fluorescent intercalator displacement from DNA, fluorescence; IC50, µM; 120 tested, under 10 active; AID 2172; call rule not given here
* marks the source's active call; other numbers are inactive results; nt = no result shown. This is a sample that favours compounds with a hit; in the whole collection about 1.9% have one here.

SMILES	NS3 helicase inh	PP1 counter	ZTA DNA inh	core dimer inh	EBNA-1 inh	NS3 helicase cf	FID counter trip	others
Cc1ccc2[nH]c(CSc3ccccc3)cc(=O)c2c1	0	-2	18	2	17	nt	nt
O=C(O)CN1C(=O)/C(=C/C=C/c2ccccc2)SC1=S	22	2	-10	3	1	nt	nt
Oc1ccc(/C=N/Nc2ccnc3cc(Cl)ccc23)c(O)c1O	40*	13	-8	-16	-2	7	45*
CC12CCCCC1NS(=O)(=O)OC2 (stereo not given)	41*	-2	-2	13	11	-17	10
COC(=O)[C@]1(CC(C)C)N[C@H](c2ccc(-c3cccc(Cl)c3)cc2)[C@@H]2C(=O)N(C)C(=O)[C@@H]21	nt	1	-15	3	7	nt	nt
O=C1C(=O)N(Cc2ccco2)C(c2cccs2)/C1=C(\O)c1cccc([N+](=O)[O-])c1 (stereo not given)	43*	1	4	6	2	-1	17
COc1ccc(N=C2NC(=O)/C(=C\c3ccco3)S2)cc1	41*	0	0	25	-13	-5	-6
Cc1cccc(NC(=O)CSc2nnc(-c3ccco3)c(-c3ccco3)n2)c1C	52*	8	19	11	1	77*	23
O=C(NCc1ccco1)c1ccc(N2CCOCC2)c([N+](=O)[O-])c1	4	-5	-1	1	3	nt	nt
COCCn1c(SCC(=O)Nc2cc(C)on2)nc2ccccc2c1=O	nt	-2	13	nt	nt	nt	nt
Cc1ccccc1N1C(=O)CN(Cc2sccc2C)C1=S	-1	0	-22	-6	2	nt	nt
O=C(O)C(Cc1ccccc1)Nc1ccc([N+](=O)[O-])cc1[N+](=O)[O-] (stereo not given)	38*	4	3	21	-17	-23	4
C=CCn1c(SCC(=O)NCCCC)nc2scc(-c3ccco3)c2c1=O	50*	1	5	2	10	82*	-9	FID counter DR=>79
CCCC(=O)Nc1ccc(-c2csc(N/N=C\c3ccncc3)n2)cc1	38*	4	5	7	1	12	-3
COCCn1c(=S)[nH]c2sc3c(c2c1=O)CCCC3	52*	-4	9	-9	-8	-9	-6
CCOc1ccc2nc(N3C(=O)C(O)=C(C(=O)c4ccco4)C3c3ccco3)sc2c1 (stereo not given)	nt	14	-5	nt	nt	nt	nt
Cc1cc(/C=C2\SC(=S)N(C)C2=O)c(C)n1-c1cccc(O)c1	83*	-2	4	-11	-5	-2	20
CCn1c(SCC(=O)N2CCC(C)CC2)nc2c(c1=O)SC(C)C2 (stereo not given)	-3	0	0	-7	-5	nt	nt
Cc1occc1C(=O)NNC(=S)NC(=O)COc1ccc(Cl)cc1Cl	72*	0	17	-4	8	58*	-6	FID counter DR=>79
Cc1ccc(C(=O)C2=C(O)C(=O)N(Cc3cccnc3)C2c2cccc(Oc3ccccc3)c2)o1 (stereo not given)	45*	45*	3	23	8	86*	-37	FID counter DR=>79
Cc1ccn2c(NC3CCCC3)c(-c3ccncc3)nc2c1	-18	-1	2	-7	5	nt	nt
CCOC(=O)C1=C(N)n2c(s/c(=C/c3ccco3)c2=O)=C(C(=O)OC)C1c1ccco1 (stereo not given)	41*	7	-14	17	-10	-3	9
Cc1cc(-c2csc(NC(=O)c3ccccc3C(F)(F)F)n2)c(C)n1Cc1ccccc1	50*	4	2	37	3	6	0
CC(C)OCCCN(C)C1CCN(S(=O)(=O)c2ccc(-c3cc(C(F)(F)F)no3)s2)CC1	-76	-4	1	-6	-22	nt	nt
O=C(O)CCNc1cc(N2CCN(C(=O)c3ccco3)CC2)c2noc3c2c1C(=O)c1ccccc1-3	57*	12	163*	-150	127*	76*	2
SMILES	NS3 helicase inh	PP1 counter	ZTA DNA inh	core dimer inh	EBNA-1 inh	NS3 helicase cf	FID counter trip	others
CCOC(=O)CN(C(=O)CSc1nnc2c(n1)[nH]c1ccc(F)cc12)c1ccccc1	-10	1	-22	10	-8	nt	nt
Cc1cc(OC(=O)c2ccccc2Br)c([N+](=O)[O-])c(=O)[nH]1	-3	0	-13	-3	-4	nt	nt
NNc1nc2sc3c(c2c(=O)n1Cc1ccccc1)CCC3	44*	3	-28	20	-8	10	-16
CC(C(Sc1ccccc1N)c1ccccc1)[N+](=O)[O-] (stereo not given)	4	-1	4	-3	-5	nt	nt
Cc1ccc(C2=NN=C(NC(=O)CSc3nc(C)cc(C)n3)SC2)cc1	-5	10	-12	-18	9	nt	nt
Cc1ccc(C)c(NC(=O)CSc2nc3ccc(N4C(=O)c5ccccc5C4=O)cc3s2)c1	5	9	1	18	3	nt	nt
CCN(CC)C(=O)COC(=O)c1cc(-c2ccco2)nc2ccccc12	44*	nt	nt	nt	nt	19	0
O=C(CCC1CCN(Cc2ccc(Cl)cc2)CC1)NC1CC1	36*	1	-11	-6	-8	-15	1
COc1ccc(S(=O)(=O)N2CCC(C(=O)NCCC(=O)NC3CC3)CC2)cc1	-3	-4	7	-5	-5	nt	nt
O=S1(=O)N(Cc2ccccc2F)CCCN1Cc1c(F)cccc1Cl	2	1	-15	-8	-13	nt	nt
C#CCN(CC=C)C(=O)c1ccc(OC2CCN(S(=O)(=O)N(C)C)CC2)cc1	4	0	-8	5	-5	nt	nt
CCOc1cc2[nH]c(=S)n(CCOC)c(=O)c2cc1OCC	-4	1	2	3	-6	nt	nt
Cc1coc2c1c(C)cc1oc(=O)c(CC(=O)NCCCN3CCCC3=O)c(C)c12	9	6	4	-1	-9	nt	nt
CCOc1ccc(-n2c(C)cc(C(=O)NS(=O)(=O)c3ccc(C)cc3)c2C)cc1	6	-1	0	5	-8	nt	nt
CCOC(=O)C1=C(O)C(=O)N(c2ccc(S(N)(=O)=O)cc2)C1c1ccc(Cl)cc1 (stereo not given)	14	12	-7	1	-1	nt	nt
Cc1ccc(-c2csc(/C(C#N)=C(\O)CN3CCN(C(=O)c4ccco4)CC3)n2)cc1	37*	2	5	6	2	42*	-14
Cn1ccnc1Sc1ccc(/C=N/NC(=O)c2ccccc2O)cc1[N+](=O)[O-]	47*	-3	-9	-4	7	-4	13
